Tests used:
Format in all cases: toxicity, cell-based
U2OS = experiment: Incucyte cell viability with U2OS; conditions: human, 10 µM, compound concentration 10 uM; further: filed as whole numbers so only -1 and 0 and 1 occur
Fibroblast [1] = experiment: Incucyte cell viability with human fibroblast; conditions: 10 µM, compound concentration 10 uM; further: filed as whole numbers so only -1 and 0 and 1 occur
Fibroblast [2] = experiment: Multiplex assay against human fibroblast
In short: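 Tubulin, mitochondrial-mass and membrane-permeability phenotypes are per cents of healthy-nucleus cells. Cells were gated by CellPathfinder machine learning into Hoechst high-intensity objects or normal cells, normal cells into healthy, pyknosed or fragmented nuclei, and pyknosed cells into mitotic or apoptotic. Before that, live cells stained at seeding with Hoechst33342, BioTracker Green Microtubule Cytoskeleton Dye, MitoTracker Red and Annexin V Alexa Fluor 680 were imaged on a CQ1 microscope at 37°C and 5% CO2 after compound addition.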

HEK-293T = experiment: Incucyte cell viability with HEK293T; conditions: human, 10 µM, compound concentration 10 uM; further: filed as whole numbers so only -1 and 0 and 1 occur
[3] = 0 h, replicate number 1, timepoint 0 hours
[4] = 6 h, replicate number 1, timepoint 6 hours
[5] = 6 h, replicate number 2, timepoint 6 hours
[6] = 12 h, replicate number 1, timepoint 12 hours
[7] = 18 h, replicate number 1, timepoint 18 hours
[8] = 24 h, replicate number 1, timepoint 24 hours
[9] = 12 h, 1 µM, compound concentration 1 uM, replicate 1
[10] = 12 h, 1 µM, compound concentration 1 uM, replicate 2
[11] = 12 h, 10 µM, compound concentration 10 uM, replicate 1
[12] = 12 h, 10 µM, compound concentration 10 uM, replicate 2
[13] = 24 h, 1 µM, compound concentration 1 uM, replicate 1
[14] = 24 h, 1 µM, compound concentration 1 uM, replicate 2
[15] = 24 h, 10 µM, compound concentration 10 uM, replicate 1
[16] = 24 h, 10 µM, compound concentration 10 uM, replicate 2
[17] = 48 h, 1 µM, compound concentration 1 uM, replicate 1
[18] = 48 h, 1 µM, compound concentration 1 uM, replicate 2
[19] = 48 h, 10 µM, compound concentration 10 uM, replicate 1
[20] = 48 h, 10 µM, compound concentration 10 uM, replicate 2

SMILES: CC(C)c1cc(Nc2nc(N3CCC[C@H](N)C3)ncc2C(N)=O)cc(C(C)C)n1
- Growth Rate (U2OS; [3]): 1
- Growth Rate (U2OS; 0 h, replicate number 2, timepoint 0 hours): 0
- Growth Rate (U2OS; [4]): 0
- Growth Rate (U2OS; [5]): 1
- Growth Rate (U2OS; [6]): 0
- Growth Rate (U2OS; [7]): 0
- Growth Rate (U2OS; [8]): 0
- Growth Rate (Fibroblast [1]; [3]): 0
- Growth Rate (Fibroblast [1]; [4]): 1
- Growth Rate (Fibroblast [1]; [5]): 0
- Growth Rate (Fibroblast [1]; [6]): 1
- Growth Rate (Fibroblast [1]; 12 h, replicate number 2, timepoint 12 hours): 0
- Growth Rate (Fibroblast [1]; [7]): 0
- Growth Rate (Fibroblast [1]; [8]): 0
- Population Apoptotic (%) (Fibroblast [2]; [9]): 57%
- Population Fragmented Nuclei (%) (Fibroblast [2]; [9]): 33%
- Population Healthy Nuclei (%) (Fibroblast [2]; [9]): 36%
- Population Hoechst High Intensity Objects (%) (Fibroblast [2]; [9]): 13%
- Population Membrane Permeable-Phenotype (%) (Fibroblast [2]; [9]): 22%
- Population Mitochondria Different-Phenotype (%) (Fibroblast [2]; [9]): 22%
- Population Mitotic Cells (%) (Fibroblast [2]; [9]): 42%
- Population Normal (%) (Fibroblast [2]; [9]): 86%
- Population Pyknosed Nuclei (%) (Fibroblast [2]; [9]): 30%
- Population Tubulin-Different-Phenotype (%) (Fibroblast [2]; [9]): 82%
- Total Cell Count (Fibroblast [2]; [9]): 127
- Population Apoptotic (%) (Fibroblast [2]; [10]): 44%
- Population Fragmented Nuclei (%) (Fibroblast [2]; [10]): 12%
- Population Healthy Nuclei (%) (Fibroblast [2]; [10]): 75%
- Population Hoechst High Intensity Objects (%) (Fibroblast [2]; [10]): 9%
- Population Membrane Permeable-Phenotype (%) (Fibroblast [2]; [10]): 16%
- Population Mitochondria Different-Phenotype (%) (Fibroblast [2]; [10]): 92%
- Population Mitotic Cells (%) (Fibroblast [2]; [10]): 55%
- Population Normal (%) (Fibroblast [2]; [10]): 90%
- Population Pyknosed Nuclei (%) (Fibroblast [2]; [10]): 12%
- Population Tubulin-Different-Phenotype (%) (Fibroblast [2]; [10]): 96%
- Total Cell Count (Fibroblast [2]; [10]): 82
- Population Apoptotic (%) (Fibroblast [2]; [11]): 59%
- Population Fragmented Nuclei (%) (Fibroblast [2]; [11]): 30%
- Population Healthy Nuclei (%) (Fibroblast [2]; [11]): 37%
- Population Hoechst High Intensity Objects (%) (Fibroblast [2]; [11]): 28%
- Population Membrane Permeable-Phenotype (%) (Fibroblast [2]; [11]): 34%
- Population Mitochondria Different-Phenotype (%) (Fibroblast [2]; [11]): 30%
- Population Mitotic Cells (%) (Fibroblast [2]; [11]): 40%
- Population Normal (%) (Fibroblast [2]; [11]): 71%
- Population Pyknosed Nuclei (%) (Fibroblast [2]; [11]): 31%
- Population Tubulin-Different-Phenotype (%) (Fibroblast [2]; [11]): 76%
- Total Cell Count (Fibroblast [2]; [11]): 96
- Population Apoptotic (%) (Fibroblast [2]; [12]): 65%
- Population Fragmented Nuclei (%) (Fibroblast [2]; [12]): 19%
- Population Healthy Nuclei (%) (Fibroblast [2]; [12]): 31%
- Population Hoechst High Intensity Objects (%) (Fibroblast [2]; [12]): 14%
- Population Membrane Permeable-Phenotype (%) (Fibroblast [2]; [12]): 100%
- Population Mitochondria Different-Phenotype (%) (Fibroblast [2]; [12]): 93%
- Population Mitotic Cells (%) (Fibroblast [2]; [12]): 34%
- Population Normal (%) (Fibroblast [2]; [12]): 85%
- Population Pyknosed Nuclei (%) (Fibroblast [2]; [12]): 48%
- Population Tubulin-Different-Phenotype (%) (Fibroblast [2]; [12]): 100%
- Total Cell Count (Fibroblast [2]; [12]): 55
- Population Apoptotic (%) (Fibroblast [2]; [13]): 48%
- Population Fragmented Nuclei (%) (Fibroblast [2]; [13]): 30%
- Population Healthy Nuclei (%) (Fibroblast [2]; [13]): 32%
- Population Hoechst High Intensity Objects (%) (Fibroblast [2]; [13]): 25%
- Population Membrane Permeable-Phenotype (%) (Fibroblast [2]; [13]): 17%
- Population Mitochondria Different-Phenotype (%) (Fibroblast [2]; [13]): 14%
- Population Mitotic Cells (%) (Fibroblast [2]; [13]): 51%
- Population Normal (%) (Fibroblast [2]; [13]): 74%
- Population Pyknosed Nuclei (%) (Fibroblast [2]; [13]): 36%
- Population Tubulin-Different-Phenotype (%) (Fibroblast [2]; [13]): 77%
- Total Cell Count (Fibroblast [2]; [13]): 143
- Population Apoptotic (%) (Fibroblast [2]; [14]): 26%
- Population Fragmented Nuclei (%) (Fibroblast [2]; [14]): 10%
- Population Healthy Nuclei (%) (Fibroblast [2]; [14]): 68%
- Population Hoechst High Intensity Objects (%) (Fibroblast [2]; [14]): 5%
- Population Membrane Permeable-Phenotype (%) (Fibroblast [2]; [14]): 30%
- Population Mitochondria Different-Phenotype (%) (Fibroblast [2]; [14]): 96%
- Population Mitotic Cells (%) (Fibroblast [2]; [14]): 73%
- Population Normal (%) (Fibroblast [2]; [14]): 94%
- Population Pyknosed Nuclei (%) (Fibroblast [2]; [14]): 20%
- Population Tubulin-Different-Phenotype (%) (Fibroblast [2]; [14]): 94%
- Total Cell Count (Fibroblast [2]; [14]): 77
- Population Apoptotic (%) (Fibroblast [2]; [15]): 63%
- Population Fragmented Nuclei (%) (Fibroblast [2]; [15]): 26%
- Population Healthy Nuclei (%) (Fibroblast [2]; [15]): 42%
- Population Hoechst High Intensity Objects (%) (Fibroblast [2]; [15]): 25%
- Population Membrane Permeable-Phenotype (%) (Fibroblast [2]; [15]): 17%
- Population Mitochondria Different-Phenotype (%) (Fibroblast [2]; [15]): 44%
- Population Mitotic Cells (%) (Fibroblast [2]; [15]): 36%
- Population Normal (%) (Fibroblast [2]; [15]): 75%
- Population Pyknosed Nuclei (%) (Fibroblast [2]; [15]): 31%
- Population Tubulin-Different-Phenotype (%) (Fibroblast [2]; [15]): 82%
- Total Cell Count (Fibroblast [2]; [15]): 92
- Population Apoptotic (%) (Fibroblast [2]; [16]): 84%
- Population Fragmented Nuclei (%) (Fibroblast [2]; [16]): 23%
- Population Healthy Nuclei (%) (Fibroblast [2]; [16]): 23%
- Population Hoechst High Intensity Objects (%) (Fibroblast [2]; [16]): 17%
- Population Membrane Permeable-Phenotype (%) (Fibroblast [2]; [16]): 100%
- Population Mitochondria Different-Phenotype (%) (Fibroblast [2]; [16]): 90%
- Population Mitotic Cells (%) (Fibroblast [2]; [16]): 16%
- Population Normal (%) (Fibroblast [2]; [16]): 82%
- Population Pyknosed Nuclei (%) (Fibroblast [2]; [16]): 53%
- Population Tubulin-Different-Phenotype (%) (Fibroblast [2]; [16]): 100%
- Total Cell Count (Fibroblast [2]; [16]): 57
- Population Apoptotic (%) (Fibroblast [2]; [17]): 70%
- Population Fragmented Nuclei (%) (Fibroblast [2]; [17]): 29%
- Population Healthy Nuclei (%) (Fibroblast [2]; [17]): 40%
- Population Hoechst High Intensity Objects (%) (Fibroblast [2]; [17]): 37%
- Population Membrane Permeable-Phenotype (%) (Fibroblast [2]; [17]): 34%
- Population Mitochondria Different-Phenotype (%) (Fibroblast [2]; [17]): 7%
- Population Mitotic Cells (%) (Fibroblast [2]; [17]): 30%
- Population Normal (%) (Fibroblast [2]; [17]): 62%
- Population Pyknosed Nuclei (%) (Fibroblast [2]; [17]): 29%
- Population Tubulin-Different-Phenotype (%) (Fibroblast [2]; [17]): 68%
- Total Cell Count (Fibroblast [2]; [17]): 162
- Population Apoptotic (%) (Fibroblast [2]; [18]): 42%
- Population Fragmented Nuclei (%) (Fibroblast [2]; [18]): 33%
- Population Healthy Nuclei (%) (Fibroblast [2]; [18]): 56%
- Population Hoechst High Intensity Objects (%) (Fibroblast [2]; [18]): 33%
- Population Membrane Permeable-Phenotype (%) (Fibroblast [2]; [18]): 9%
- Population Mitochondria Different-Phenotype (%) (Fibroblast [2]; [18]): 1%
- Population Mitotic Cells (%) (Fibroblast [2]; [18]): 57%
- Population Normal (%) (Fibroblast [2]; [18]): 66%
- Population Pyknosed Nuclei (%) (Fibroblast [2]; [18]): 10%
- Population Tubulin-Different-Phenotype (%) (Fibroblast [2]; [18]): 58%
- Total Cell Count (Fibroblast [2]; [18]): 204
- Population Apoptotic (%) (Fibroblast [2]; [19]): 95%
- Population Fragmented Nuclei (%) (Fibroblast [2]; [19]): 43%
- Population Healthy Nuclei (%) (Fibroblast [2]; [19]): 24%
- Population Hoechst High Intensity Objects (%) (Fibroblast [2]; [19]): 32%
- Population Membrane Permeable-Phenotype (%) (Fibroblast [2]; [19]): 66%
- Population Mitochondria Different-Phenotype (%) (Fibroblast [2]; [19]): 13%
- Population Mitotic Cells (%) (Fibroblast [2]; [19]): 5%
- Population Normal (%) (Fibroblast [2]; [19]): 67%
- Population Pyknosed Nuclei (%) (Fibroblast [2]; [19]): 32%
- Population Tubulin-Different-Phenotype (%) (Fibroblast [2]; [19]): 66%
- Total Cell Count (Fibroblast [2]; [19]): 92
- Population Apoptotic (%) (Fibroblast [2]; [20]): 80%
- Population Fragmented Nuclei (%) (Fibroblast [2]; [20]): 27%
- Population Healthy Nuclei (%) (Fibroblast [2]; [20]): 38%
- Population Hoechst High Intensity Objects (%) (Fibroblast [2]; [20]): 31%
- Population Membrane Permeable-Phenotype (%) (Fibroblast [2]; [20]): 19%
- Population Mitochondria Different-Phenotype (%) (Fibroblast [2]; [20]): 58%
- Population Mitotic Cells (%) (Fibroblast [2]; [20]): 19%
- Population Normal (%) (Fibroblast [2]; [20]): 68%
- Population Pyknosed Nuclei (%) (Fibroblast [2]; [20]): 33%
- Population Tubulin-Different-Phenotype (%) (Fibroblast [2]; [20]): 55%
- Total Cell Count (Fibroblast [2]; [20]): 135
- Growth Rate (HEK-293T; [4]): 0
- Growth Rate (HEK-293T; [6]): 0
- Growth Rate (HEK-293T; [7]): 0
- Growth Rate (HEK-293T; [8]): 0

Reference: ChEMBL document CHEMBL4689842, “EUbOPEN Chemogenomics Library wave 1” (2021)
